{"source": "paper PMC2948583", "about": "(Journal of proteome research, 2010)", "key": {"[1]": {"tested_on": "whole saliva supernatant proteases", "experiment": "Proteolysis of purified statherin in pooled whole saliva supernatant", "assay_type": "in vitro ADME, human", "conditions": "WSS boiled to abolish protease activities; statherin 400 µg/ml; 37°C; RP-HPLC", "method_in_brief": "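Supernatant from pooled stimulated whole saliva (14,000 × g, 20 min, 4°C), boiled to abolish protease activity. Parotid-derived purified statherin added to 400 µg/ml final. Incubated at 37°C and sampled at 0, 1, 3, 5 and 7 h. Aliquots boiled 10 min, diluted in 0.1% TFA, and analysed by analytical C-18 RP-HPLC (0–55% of 80% acetonitrile/0.1% TFA over 74 min). Intact statherin peak area integrated.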"}, "[2]": {"tested_on": "whole saliva proteases", "experiment": "Proteolysis of purified statherin in pooled whole saliva", "assay_type": "in vitro ADME, human", "conditions": "WS boiled to abolish protease activities; statherin 400 µg/ml; 37°C; RP-HPLC", "method_in_brief": "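Pooled Parafilm-stimulated whole saliva from four healthy donors, boiled to abolish protease activity. Statherin, purified from parotid secretion by zinc precipitation and RP-HPLC, added to 400 µg/ml final. Incubated at 37°C and sampled at 0, 10, 30, 60 and 90 min. Aliquots boiled 10 min, diluted in 0.1% TFA, and run on analytical C-18 RP-HPLC (0–55% buffer B over 74 min). Intact statherin peak integrated.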"}}, "data": [{"substance": "statherin (DSSEEKFLRRIGRFGYGYGPYQPVPEQPLYPQPYQPQYQQYTF; UniProt P02808 20-62, looked up)", "values": [{"measurement": "Stability of statherin in boiled WSS (control)", "setting": "[1]", "value": "remained intact"}, {"measurement": "Stability of statherin in boiled WS (control)", "setting": "[2]", "value": "remained intact"}]}]}
